Consider 167 variants from the RNAGym collection of RNA variant scans (doi:10.1126/science.aae0568).

This sample holds only a part of the variants without activity.

The chains are these.
B1: tRNA (parent)
chain: GUUCCGUUGGCGUAAUGGUAACGCGUCUCCCUCCUAAGGAGAAGACUGCGGGUUCGAGUCCCGUACGGAACG

Variants of B1 are the subject of this data set. The data set is described as follows: yeast fitness relative to wild type (ratio to wild type); higher = fitter; tRNA-Arg(CCU), competitive growth, 37 C, YPD. In a few lines: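 Variants of the tRNA-Arg(CCU) gene were chemically synthesised with a 3% per-site mutation rate across 69 sites and placed at the native genomic locus in Saccharomyces cerevisiae. Six parallel replicates of the pooled strains were competed in YPD at 37°C for 24 hours, and gene amplicons from the start and end populations were read by 100-nucleotide paired-end sequencing. Darwinian fitness relative to wild type was derived from changes in genotype frequencies. Genotypes required ≥ 100 starting reads, and estimates < 0.5 were set to 0.5.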
In the case of U7C A21U C24A C62U U64C, the yeast fitness is 0.661.
The same measure for C5U G50A C66U: 0.637; for C11U C55A U64C: at most 0.5; for C5U C34U A40C: at most 0.5.
As for C11G A15U A21G G38C, the yeast fitness was determined as 0.604.
For G6C C46U A57C, the yeast fitness is at most 0.5.
With G18C C60U G67A the figure was at most 0.5.
The same measure for U2C U7A C34U G44C: at most 0.5; for U19C C30G U59C A69U: at most 0.5.
As to C5U G12C, the yeast fitness was 0.818.
With A15U G23C C33A G63A, the yeast fitness was at most 0.5.
Turning to U8C U19G C22U C31U A40U G67A, the yeast fitness was 0.53.
The same measure for A15U C27G C49A G52U: at most 0.5.
For the variant A43C A45U, the yeast fitness came out at 0.973.
With U7C C31G A65U the figure was 0.664.
As to A15C C33U U47G C49U G52C G68A, the yeast fitness was at most 0.5.
Consider U2A C5A A21C, for which the yeast fitness is at most 0.5.
Turning to U7A U47A C55G G68A, the yeast fitness was at most 0.5.
The same measure for C34A C55G G58A U64C A65C: at most 0.5; for A15G U19C A37U C49U G51A C60A: at most 0.5; for U19C C61U: 0.925.
With C5G A37G the figure was 0.805; with C27U C49U U54A A57G C66A, 0.629; with U8C A14U C30A C66U A70G, 0.546.
As for C30G C49A U53C, the yeast fitness is 0.563.
Turning to C11U A15G C27G G56C, the yeast fitness was at most 0.5.
Regarding G23C A37C A42G C46G C66U, the yeast fitness was at most 0.5.
Take C31G A70U: the yeast fitness amounted to 0.938.
Take A21C U32C C34A: the yeast fitness was at most 0.5.
As to C31A A37G A65U, the yeast fitness was 0.629.
For C11A G44C, the yeast fitness amounted to 0.59.
With A14G A15C A69C A70G the figure was 0.618; with A36C A45U U59A, at most 0.5; with U2A G48C G50A, 0.732.
Regarding C33U A65U C66U, the yeast fitness is at most 0.5.
On to G18A G25C C30G G41U C55G, for which the yeast fitness is at most 0.5.
As to G58A C60U A70G, the yeast fitness was determined as 0.702.
Take U16A G48A C62G A69U: the yeast fitness is 0.629.
Take U3A A42U A43G G48C U53A A69C: the yeast fitness was at most 0.5.
For the variant G12A G51A, the yeast fitness turned out to be 0.883.
The same measure for C24U A65U: 0.894; for C11U C60G: 0.607; for G10A C27A: 0.801.
The same measure for C33U C49G C60G C62G G63A: at most 0.5; for C11G C27A A57C C62U: at most 0.5.
As for U32A C55U, the yeast fitness came out at 0.501.
Take A15C G17A C29A C30U C62G U64A: the yeast fitness was at most 0.5.
On to U8G C24A C30G A40G U47G C55U, for which the yeast fitness came out at 0.512.
C30G A57U: the yeast fitness was determined as 0.609.
Regarding C11G A14C A37C G44C C61G G63C, the yeast fitness was at most 0.5.
The same measure for G38A C46U: 0.798.
With C24U A42U A43C A57C C60A the figure was 0.637.
The same measure for C11U A21G: 0.922; for A37G U47G G52A: at most 0.5; for G12A A20U G23C U32C A69G: at most 0.5.
For C4A U54G A65U, the yeast fitness was at most 0.5.
The same measure for C5U A15U G63A A70U: 0.807; for U2A G6A U16C U28A G50A: at most 0.5; for A20G A65G A70C: 0.694.
For the variant C5G G9C A36G C46U, the yeast fitness is at most 0.5.
Regarding A20G C22U A37U G41C C46A, the yeast fitness was at most 0.5.
The same measure for U19G C29U: 0.795; for C31U U32C C33U: 0.667.
For the variant A20C G44C G48A G51A, the yeast fitness was at most 0.5.
Take U16C C27A A45U C60G A65U: the yeast fitness worked out at 0.542.
U2A C66U: the yeast fitness turned out to be 0.739.
As to A14U C29U A37U G50A, the yeast fitness is at most 0.5.
Regarding A40C A57C C61A, the yeast fitness is at most 0.5.
With C4A C31U A37G G48A U54A C55G A65U the figure was at most 0.5; with C5G C11A A20G U28C C33U A70C, at most 0.5; with C34U C49U A69U, 0.607.
As to G56A G68A, the yeast fitness was 1.04.
With U28A G41A G67A the figure was at most 0.5; with G6A A40U C46A, 0.657.
For the variant U3G G17A C30U A69U, the yeast fitness was at most 0.5.
For the variant A14G A15U G25C C49U, the yeast fitness is 0.619.
Take U2A A20U A40C: the yeast fitness was 0.552.
As to U54A C62U G68A, the yeast fitness is 0.504.
In the case of U3A C4U G25C G63C, the yeast fitness was at most 0.5.
For the variant C24U C62A A69C, the yeast fitness is 0.524.
The same measure for U16C C24U C30U: at most 0.5.
U8A G18C G25C A57U C60U C61A: the yeast fitness was at most 0.5.
On to C31A C33G, for which the yeast fitness was 0.569.
G17C C49G: the yeast fitness was 0.743.
With G10C G18A C22U the figure was 0.633; with G51C A65G, 0.593; with U8G C46A C55A, at most 0.5.
On to C4A A36G, for which the yeast fitness is 0.87.
A14C C33G A42C G48A C60U: the yeast fitness was at most 0.5.
With C5A U32G C55U, the yeast fitness was at most 0.5.
As for U28A A70G, the yeast fitness was 0.904.
As to U7A C49U A65C, the yeast fitness was determined as 0.711.
With U19G C62U the figure was 0.857; with C4G G17C A43C G51A, at most 0.5.
Take A14C G25A: the yeast fitness turned out to be 0.889.
On to C5A C30G C31G U32C, for which the yeast fitness was found to be 0.598.
In the case of U28A G52C, the yeast fitness is at most 0.5.
On to C29U A37G C61G A69U, for which the yeast fitness is at most 0.5.
The same measure for C4U C24U A43G C60U C61G: at most 0.5; for C24G A45C: 0.629.
For the variant G6A C61A G67A, the yeast fitness stood at 0.547.
With U28G G41C C55G A70U, the yeast fitness is at most 0.5.
For C27A C62U, the yeast fitness was determined as 0.815.
The same measure for A21U C22U G51C G52A U59G: at most 0.5; for U26A C66A: 0.572; for A14C C33A G41U C49U C66U: at most 0.5.
With U35C G52A, the yeast fitness amounted to 0.658.
For the variant G38A A40C U53C, the yeast fitness was 0.538.
For the variant G6A G68A, the yeast fitness is 0.896.
In the case of A15C A21C C34U A37U, the yeast fitness is at most 0.5.
For U2G C11A C30A A57U, the yeast fitness is at most 0.5.
With U32C A43C C49U, the yeast fitness was 0.648.
Consider U3C A21U A37G G44A G63A, for which the yeast fitness was at most 0.5.
In the case of U8C C22U U53A, the yeast fitness is at most 0.5.
With G18A G25C A43U U59A G63A the figure was at most 0.5.
As to C27U G67C, the yeast fitness worked out at 0.771.
Consider G23C C30G A37U A45C C46G, for which the yeast fitness was at most 0.5.
On to U26C C55U, for which the yeast fitness was 0.617.
Take C11G G25A C29U C34U: the yeast fitness is at most 0.5.
As to G18C C27U G38A G39C U64C, the yeast fitness is at most 0.5.
The same measure for C5A U19G C31G U53A: 0.775; for G44C C62U: 0.902; for C5A C22A A36U A40U: at most 0.5.
With C29U C31U U54G G68A, the yeast fitness is at most 0.5.
With U3A C11U U35C A65C the figure was at most 0.5.
C22G C30A C49A A69U: the yeast fitness is at most 0.5.
Regarding G9A A21C G25C, the yeast fitness stood at 0.565.
With G12A G56A, the yeast fitness amounted to 0.975.
Take C34G U35A A57U: the yeast fitness was at most 0.5.
Consider U2C C29U, for which the yeast fitness amounted to 0.81.
As for C31G G44A G51C A65G, the yeast fitness was 0.537.
For C27A U32C A42C C46U C62U, the yeast fitness was at most 0.5.
As to U3C C24U G56A, the yeast fitness was determined as 0.757.
For C5U C22A A45C, the yeast fitness worked out at 0.564.
The same measure for U7A C66U: 0.762; for G10A C30A A43C A57U: at most 0.5; for U47G C60U A65C: at most 0.5.
Take U7G A14U U19A C22U C61A U64A A69U: the yeast fitness was found to be 0.543.
As to U8C C55A, the yeast fitness was 0.739.
Turning to C5G G12C C49U, the yeast fitness turned out to be 0.584.
On to U32G U59C C61A, for which the yeast fitness is at most 0.5.
U13C C22G C27A G51C: the yeast fitness is at most 0.5.
C22G G25C A43G: the yeast fitness is 0.584.
As for C30A U35C A37U, the yeast fitness is 0.547.
With C62U C66A the figure was 0.686; with C4A U32C A40U A69U, at most 0.5; with G6A C31G G50A, 0.61.
In the case of G9A C11A G58C, the yeast fitness was at most 0.5.
On to U2G C4U C29G, for which the yeast fitness was at most 0.5.
As for C24G U28C G50C, the yeast fitness was at most 0.5.
With C34G G39C the figure was 0.58.
A42U C62A A70C: the yeast fitness turned out to be 0.581.
In the case of C49U C60A A70G, the yeast fitness is 0.546.
U8A C29G A70G: the yeast fitness was at most 0.5.
The same measure for U16C C46G G56A: 0.748; for A15U C49G A70G: 0.576.
With A15U C27U G44C G58C G63C, the yeast fitness was at most 0.5.
The same measure for G17A U28G A42G G68U: at most 0.5; for C11U C31G C34G A43U C61U A65U: at most 0.5; for G17A C30U A57C A69C: 0.688.
With C31A C60G the figure was 0.516; with C22A U26C U47C, 0.541.
Consider G12A C24U G41A, for which the yeast fitness was determined as 0.544.
The same measure for A14G C27U C49A U53A C61U: at most 0.5.
Take C5G U7C G52A: the yeast fitness is at most 0.5.
Take A15U A57U A70C: the yeast fitness is at most 0.5.
As to U3C C4G U28C A43C, the yeast fitness is at most 0.5.
